These results are taken from publication PMC7332231 (Journal of the American Chemical Society, 2020).

Test [1] concerns the target glutathione S-transferase Pi (GSTP1) (Homo sapiens, UniProt P09211). Nature of the test: GSH substrate assay in recombinant GSTP1 lysates. It is filed as biochemical.
The target in a further test is T1, YWHAE (Homo sapiens, UniProt P62258).
T1 sequence (P62258 1-255): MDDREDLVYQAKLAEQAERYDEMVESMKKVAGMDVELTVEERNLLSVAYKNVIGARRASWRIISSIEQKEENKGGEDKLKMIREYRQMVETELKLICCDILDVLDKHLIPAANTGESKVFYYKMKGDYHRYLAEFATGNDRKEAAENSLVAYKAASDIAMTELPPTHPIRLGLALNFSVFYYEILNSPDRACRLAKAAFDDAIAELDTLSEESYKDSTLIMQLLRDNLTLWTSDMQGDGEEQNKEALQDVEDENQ
Nature of the test: competitive SILAC chemical proteomics in DM93 soluble proteome. In kind it is cell-based.

Another test has as its target T2, DPP3 (Homo sapiens, UniProt Q9NY33).
T2 sequence (Q9NY33 2-737): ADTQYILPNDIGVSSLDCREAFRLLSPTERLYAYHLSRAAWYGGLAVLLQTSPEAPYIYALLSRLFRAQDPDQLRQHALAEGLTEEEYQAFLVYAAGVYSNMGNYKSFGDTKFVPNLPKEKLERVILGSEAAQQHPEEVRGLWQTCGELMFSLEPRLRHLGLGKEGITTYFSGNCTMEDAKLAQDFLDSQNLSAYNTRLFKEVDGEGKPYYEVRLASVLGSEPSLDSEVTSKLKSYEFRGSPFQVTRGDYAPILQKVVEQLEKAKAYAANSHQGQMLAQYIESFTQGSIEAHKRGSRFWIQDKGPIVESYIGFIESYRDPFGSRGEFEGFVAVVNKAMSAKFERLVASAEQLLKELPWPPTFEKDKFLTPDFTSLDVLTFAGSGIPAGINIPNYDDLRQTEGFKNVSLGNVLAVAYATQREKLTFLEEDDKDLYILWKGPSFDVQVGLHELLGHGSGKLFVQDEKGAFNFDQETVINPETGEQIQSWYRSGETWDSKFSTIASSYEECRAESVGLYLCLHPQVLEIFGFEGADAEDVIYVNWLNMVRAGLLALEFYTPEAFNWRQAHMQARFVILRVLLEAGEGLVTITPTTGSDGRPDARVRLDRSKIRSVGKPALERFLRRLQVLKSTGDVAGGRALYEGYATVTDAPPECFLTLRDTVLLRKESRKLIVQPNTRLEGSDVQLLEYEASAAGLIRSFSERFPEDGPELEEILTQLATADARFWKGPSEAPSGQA
Nature of the test: peptidase substrate assay. In kind it is biochemical. The procedure, abridged: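 Purified DPP3 was exposed to test compound over a concentration series, and its catalytic activity was read by a peptidase substrate assay. IC50 was reported with 95% confidence intervals; data are mean ± s.e.m. from n = 3 biologically independent experiments. Y417 engagement was measured by quantitative chemical proteomics with the HHS-482 probe on soluble proteome from HEK293T cells expressing recombinant human DPP3 (n = 2).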

Where only a bound is given, the exact number is not on record here.

glutathione S-transferase Pi (GSTP1), sequence (P09211 2-210): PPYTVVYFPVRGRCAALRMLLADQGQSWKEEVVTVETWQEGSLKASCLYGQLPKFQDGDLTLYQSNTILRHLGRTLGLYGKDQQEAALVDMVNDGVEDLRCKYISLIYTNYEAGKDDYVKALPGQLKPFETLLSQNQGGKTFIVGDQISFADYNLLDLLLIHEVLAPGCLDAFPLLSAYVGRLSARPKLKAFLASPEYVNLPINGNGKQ

Usually IC50 stands for the point on the concentration scale where inhibition reaches its midpoint. Regarding `O=S(=O)(c1ccc2ccccc2c1)n1cnc(-c2ccncc2)n1` [JWB198], the 50% inhibitory concentration (IC50) in test [1] worked out at 16 µM.

Regarding `COc1ccc(-c2ncn(S(=O)(=O)c3ccc(-c4ccccc4)cc3)n2)cc1` [JWB142], the “competitive SILAC chemical proteomics in DM93 soluble proteome (50 μM)” value at YWHAE was > 6 SILAC ratio (SR). This compound came in with an IC50 against DPP3 of 17 µM.
